# A selection: hits, their analogues and other compounds. The true share with any hit is near 2.9%.
# TRPC4 potent = TRPC4 (mouse) allosteric potentiation | Q9QUQ5 | HEK293 TRPC4beta/mu-opioid, DAMGO EC20, Fluo-4 Ca2+ flux; stronger effect = higher value | B-score at 10 µM | 310,000 compounds, 0.42% hits | AID 2227;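 active = B-score of calcium response area above 5 SD of library B-scores, with initial fluorescence ratio within 5 SD of library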;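 also: B-score of integrated fluorescence ratio over time as area under calcium response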
# TRPC4 inh = inhibitors of mouse TRPC4 channel; 300,000 compounds, 0.39% hits; Q9QUQ5; B-score at 10 µM; AID 2247; HEK293 TRPC4beta/mu-opioid, DAMGO-evoked Fluo4 calcium flux; stronger effect = lower value;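 active = B-score over 3 SD under the library average, no early fluorescence shift, positive overall ratio signal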
#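 Test system – stable TRPC4beta/mu-opioid receptor HEK293 cells · Probe or stimulus – DAMGO, a submaximal dose followed by a maximal one · Dosing – one concentration per compound · Signal – Fluo4 calcium fluorescence by kinetic imaging, 5 s 1 Hz baseline · Evaluation – per-well B score of integrated baseline-normalized Fluo4 ratio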
# TRPC6 inhibitor = mouse TRPC6 channel inhibition. B-score at 10 µM. HEK293-TRPC6, membrane potential dye, ACh-evoked depolarization; stronger effect = lower value. Q61143. AID 2553. 310,000 compounds, 1.1% hits;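 active = B-score under library mean minus 3 SD, initial fluorescence not abnormally high, positive integrated signal ratio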;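 also: B-score derived from integrated fluorescence ratio over the kinetic read; more negative B-score means stronger inhibition of depolarization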
# Target sequence (Q61143 whole entry, looked up): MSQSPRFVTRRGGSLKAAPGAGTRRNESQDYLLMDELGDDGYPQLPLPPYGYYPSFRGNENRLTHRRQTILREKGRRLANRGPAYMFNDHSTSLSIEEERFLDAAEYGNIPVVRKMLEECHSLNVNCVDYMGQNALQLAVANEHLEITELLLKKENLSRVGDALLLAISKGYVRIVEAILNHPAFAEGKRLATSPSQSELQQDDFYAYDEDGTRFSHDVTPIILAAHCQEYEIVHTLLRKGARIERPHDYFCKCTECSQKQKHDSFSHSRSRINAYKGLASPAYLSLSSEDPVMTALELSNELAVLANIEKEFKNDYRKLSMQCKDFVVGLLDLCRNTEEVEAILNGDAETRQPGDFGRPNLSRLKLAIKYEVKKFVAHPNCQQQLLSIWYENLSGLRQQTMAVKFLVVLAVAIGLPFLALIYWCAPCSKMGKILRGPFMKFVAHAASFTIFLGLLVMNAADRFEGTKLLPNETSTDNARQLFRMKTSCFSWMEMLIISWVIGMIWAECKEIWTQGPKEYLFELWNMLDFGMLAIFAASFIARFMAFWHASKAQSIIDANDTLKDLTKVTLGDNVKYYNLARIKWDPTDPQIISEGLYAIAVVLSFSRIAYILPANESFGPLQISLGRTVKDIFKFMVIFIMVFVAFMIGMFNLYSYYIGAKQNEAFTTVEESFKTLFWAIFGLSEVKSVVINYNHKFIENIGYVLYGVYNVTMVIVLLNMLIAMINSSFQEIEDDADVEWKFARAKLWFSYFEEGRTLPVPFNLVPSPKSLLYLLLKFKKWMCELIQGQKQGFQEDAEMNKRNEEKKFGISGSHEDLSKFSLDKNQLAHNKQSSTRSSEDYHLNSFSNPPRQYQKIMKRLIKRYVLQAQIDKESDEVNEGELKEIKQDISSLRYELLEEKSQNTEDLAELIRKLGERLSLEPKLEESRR
# Kir21 inh = Kir2.1 (mouse) channel inhibition; P35561; 310,000 compounds, 0.85% hits; AID 1672; HEK293-Kir2.1, FluxOR thallium flux fluorescence; stronger effect = lower value; B-score at 10 µM;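 active = fluorescence ratio B-score at or below minus 3 SD of library scores, with starting-brightness B-score within 2 SD, cut at about -4.2 in these data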;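 also: channel flux triggered by added potassium and thallium sulfate stimulus; B-score of peak minus minimum fluorescence over baseline after thallium stimulus; more negative B-score means stronger Kir2.1 block with less thallium influx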
# TRPC6 act = mouse TRPC6 channel activation. 310,000 compounds, 0.13% hits. HEK293-TRPC6 membrane potential dye fluorescence; stronger effect = higher value. B-score at 10 µM. Q61143;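 active = B-score of the integrated fluorescence ratio above library mean plus 3 SD, and starting fluorescence ratio within library mean plus 5 SD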;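 also: higher score means more depolarization so channel activation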
# TRPC4 act = activators of mouse TRPC4 channel. Q9QUQ5. HEK293 TRPC4beta/mu-opioid, Fluo4 calcium fluorescence; stronger effect = higher value. B-score at 10 µM. 310,000 compounds, 0.49% hits. AID 2237;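 active = B-score above 5 SD of library B-scores, and initial fluorescence ratio not above library mean plus 5 SD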;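 also: positive B-score marks a calcium rise read as TRPC4 activation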
#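 System – HEK293 cells stably co-expressing mouse TRPC4beta and mu-opioid receptor · Signal – Fluo4 calcium-sensitive dye fluorescence, kinetic, 1 Hz baseline · Benchmarks – buffer (low) and maximal DAMGO (high) · Read-out – B score of integrated fluorescence ratio per well · Incubation – dye loading 45 min room temperature, 110 s kinetic read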
# TRPC4 sel inh 2 = second selectivity test of TRPC6 inhibitors: effect on mouse TRPC4 | shares compounds with TRPC6 inhibitor | 920 compounds, 42% hits | HEK293 TRPC4/MOR, membrane potential dye fluorescence; channel activated by saturating DAMGO dose | AID 2776 | inhibition, % at 10 µM;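 active = compounds whose fluorescence signal differed from control wells by over 3 SD, either direction, in both duplicate plates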
# TRPC4 spec = selectivity of TRPC6 inhibitors: effect on mouse TRPC4 | 920 compounds, 61% hits | activity change, negative = inhibition, % at 10 µM | HEK293 TRPC4/mu-opioid, membrane potential fluorescence | AID 2777 | shares compounds with TRPC6 inhibitor;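 active = rise or fall in signal beyond 3 SD of buffer-only wells in both replicate plates, either sign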;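 also: integrated kinetic ratio of fluorescence range over baseline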
# HEK293 MPD ctr 2-1 = second counter-screen for TRPC6 inhibitors: parental HEK293 cells; shares compounds with TRPC6 inhibitor; parental HEK293 membrane potential dye fluorescence; maximal acetylcholine challenge after compound addition; signal change vs control, % at 10 µM; 920 compounds, 31% hits;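 active = membrane potential signal moving either way by over 3 SD of the maximum-effect control, in both duplicate plates, meaning non-specific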
# HEK293 MPD ctr-1 = checks TRPC6 inhibitor effects in parental HEK293 cells; shares compounds with TRPC6 inhibitor; parental HEK293 membrane potential dye fluorescence; membrane potential signal change, % at 10 µM; 920 compounds, 60% hits;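 active = membrane potential signal shifting up or down by more than 3 SD of buffer-only wells, on both duplicate plates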
# HEK293 MPD ctr-2 = counter-screen for TRPC6 modulators: effect in parental HEK293 cells | membrane potential dye fluorescence | membrane potential signal change, % at 10 µM | 2,400 compounds, 51% hits | shares compounds with TRPC6 inhibitor;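 active = membrane potential signal moves up or down beyond 5 SD from buffer-only wells, on both duplicate plates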
# HEK293 MPD ctr 2-2 = second check of TRPC6 modulator effects in parental HEK293 cells | inhibition, % at 10 µM | AID 488926 | 2,400 compounds, 14% hits | shares compounds with TRPC6 inhibitor | membrane potential dye fluorescence; after compound, maximal acetylcholine stimulation;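 active = membrane potential signal drops by more than 5 SD from the mean control signal, in both duplicate plates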;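 also: plate controls were acetylcholine ECmax control wells for no effect and buffer only wells for full effect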
# TRPC4/MOR mod = selectivity of TRPC6 modulators against mouse TRPC4; shares compounds with TRPC6 inhibitor; percent change from control (negative = decrease, positive = increase), % at 10 µM; HEK293 TRPC4/mu-opioid, membrane potential fluorescence; 2,400 compounds, 69% hits;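 active = membrane potential signal moved up or down beyond 5 SD of buffer control wells, in both duplicate plates, actives on both sides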;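 also: plate controls were assay buffer wells for no effect and DAMGO maximal-effect wells for full effect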
# TRPC4 ctr inh 2 = mouse TRPC4 off-target activity of TRPC6 modulators, second screen. shares compounds with TRPC6 inhibitor. HEK293 TRPC4/mu-opioid, membrane potential dye fluorescence; stimulated with maximal-effect DAMGO. inhibition, % at 10 µM. 2,400 compounds, 55% hits;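 active = drop in membrane potential signal beyond 5 SD of the control wells in both duplicate plates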;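 also: TRPC4 counter screen for TRPC6 hits run under conditions tuned for TRPC6 not TRPC4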
# TRPC6 block conf = confirmation of mouse TRPC6 inhibitors | inhibition, % at 10 µM | AID 488960 | HEK293-TRPC6, membrane potential dye, ACh-evoked depolarization | shares compounds with TRPC6 inhibitor | 3,300 compounds, 43% hits;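 active = fluorescence ratio falls more than 5 SD below the full-stimulation control mean, in both duplicate runs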;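 also: integrated fluorescence ratio of peak minus minimum over baseline after agonist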
# TRPC6 act conf = confirmation of mouse TRPC6 activators. activation, % at 10 µM. HEK293-TRPC6 membrane potential dye fluorescence, FDSS. shares compounds with TRPC6 inhibitor. 2,800 compounds, 11% hits;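 active = ratio signal rise beyond 5 SD above unstimulated control wells' mean, seen in both duplicate runs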;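 also: plate controls were buffer EC0 wells for no effect and acetylcholine ECmax response for full effect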
# An asterisk follows results filed as active; i = inactive; x = no result given.
SMILES,TRPC4 potent,TRPC4 inh,TRPC6 inhibitor,Kir21 inh,TRPC6 act,TRPC4 act,HEK293 MPD ctr-2,HEK293 MPD ctr 2-2,TRPC4/MOR mod,TRPC4 ctr inh 2,TRPC6 block conf,TRPC6 act conf,others
CCCCN1C(=O)/C(=C/C=C2\SCCN2C)SC1=S,i,i,i,-1.24,i,i,x,x,x,x,x,x,
CCN(CC)S(=O)(=O)c1ccc(NC(=O)CNC2CCCCC2)cc1,i,i,-5.28*,-0.08,i,i,i,i,i,57.5%*,46.0%*,i,
S=C(Nc1cc(Cl)ccc1Oc1ccccc1)N1CCN(c2ccccn2)CC1,i,i,i,-0.04,i,i,x,x,x,x,x,x,
O=C(c1ccc2c(=O)n3c(nc2c1)CCCCC3)N1CCN(c2ccccc2F)CC1,i,i,i,0.12,i,i,x,x,x,x,x,x,
CCN1C(=O)/C(=C\N2CCCCCC2)SC1=S,i,i,-7.23*,-0.92,i,i,x,x,x,x,i,i,TRPC4 sel inh 2=i;TRPC4 spec=i;HEK293 MPD ctr 2-1=i;HEK293 MPD ctr-1=i
c1ccc(-c2csc(N3CCOCC3)n2)cc1,i,i,i,-1.79,i,i,x,x,x,x,x,x,
CC(=O)c1ccc(Nc2nc(=O)c3cccnc3s2)cc1,i,i,-5.78*,1.04,i,i,-175.5%*,i,-33.0%*,i,i,i,
Cc1ccc(NC(=O)c2cc([N+](=O)[O-])ccc2NCc2cccnc2)cc1,i,i,-6.73*,0.7,i,i,x,x,x,x,i,i,TRPC4 sel inh 2=i;TRPC4 spec=i;HEK293 MPD ctr 2-1=i;HEK293 MPD ctr-1=-145.0%*
COc1cccc(CNC(=O)CCNC(=O)Cn2ccc3ccccc3c2=O)c1,i,i,i,0.16,i,i,x,x,x,x,x,x,
O=C(c1ccco1)N1CCN(C(=O)c2ccccc2Oc2ccccc2)CC1,i,i,-8.09*,-1.62,i,i,x,x,x,x,61.8%*,x,TRPC4 sel inh 2=i;TRPC4 spec=13.1%*;HEK293 MPD ctr 2-1=i;HEK293 MPD ctr-1=6.7%*
COc1ccc(-c2[nH]ncc2C2N=C(N)Nc3nc4ccccc4n32)cc1 (centres undefined),i,i,i,-1.56,i,i,x,x,x,x,x,x,
O=C1c2ccccc2C(=O)N1c1cccc2cccnc12,i,i,i,0.37,i,i,x,x,x,x,x,x,
N=c1sccn1CC(=O)Nc1cc(Cl)ccc1Oc1ccccc1,i,i,-9.63*,-4.79*,i,i,x,x,x,x,69.2%*,i,TRPC4 sel inh 2=23.5%*;TRPC4 spec=i;HEK293 MPD ctr 2-1=i;HEK293 MPD ctr-1=i
CCN1CCN(c2nc(-c3cccnc3)nc3ccccc23)CC1,i,i,-8.22*,0.05,i,i,-355.5%*,i,-58.5%*,62.0%*,57.5%*,i,
Cn1nnnc1SCC(=O)c1cccs1,i,i,i,0.62,i,i,x,x,x,x,x,x,
Cn1c(SCC(=O)NC2CCCCCC2)nnc1-c1cccs1,i,i,i,-0.03,i,i,x,x,x,x,x,x,
O=C1c2cccc3cccc(c23)C(=O)N1CCCN1CCN(c2ccc(F)cc2)CC1,i,i,-7.06*,-0.57,i,i,i,i,-11.5%*,65.5%*,i,i,
Cc1ccc(-c2nnn(CC(=O)N(CC(=O)NC3CCCC3)c3ccccc3F)n2)o1,i,i,i,0.55,i,i,x,x,x,x,x,x,
Cc1ccc(/C=C2\SC(=S)N(NS(=O)(=O)c3ccc(C)cc3)C2=O)cc1,i,i,i,0.68,i,i,x,x,x,x,x,x,
CC1(C)CN(c2ccc(F)cc2)C1=O,i,i,i,0.09,i,i,x,x,x,x,x,x,
C[n+]1ccc(/C=C/c2ccccc2O)c2ccccc21,i,i,-5.71*,0.24,i,i,-81.0%*,i,-15.5%*,i,41.5%*,i,
O=C(Nc1ccccc1C(=O)Nc1nnc(C(F)(F)F)s1)c1ccccc1,i,i,-6.96*,-2.37,i,i,x,x,x,x,84.4%*,i,TRPC4 sel inh 2=i;TRPC4 spec=16.4%*;HEK293 MPD ctr 2-1=i;HEK293 MPD ctr-1=11.0%*
CN(C)c1ccc(/C=C2\SC(N3CCCCC3)=NC2=O)cc1,i,i,-5.34*,-2.53,i,i,396.0%*,i,34.0%*,i,i,x,
CN(C)c1cccc(C(=O)NCC(c2ccco2)N(C)C)c1 (centres undefined),i,i,i,0.45,i,i,x,x,x,x,x,x,
CN(C)CCC(Oc1ccccc1OCc1ccccc1)c1ccccc1 (centres undefined),i,i,-5.86*,-4.56*,i,i,257.0%*,i,49.0%*,85.0%*,43.5%*,x,
Cc1ccc(N(C(=O)CCCC(=O)Nc2ccccn2)C(C(=O)NC2CCCC2)c2ccc(O)cc2)cc1C (centres undefined),i,i,i,0.48,i,i,x,x,x,x,x,x,
O=C(Cn1c(-c2ccccc2)c[n+]2ccsc12)c1ccc(Br)cc1,i,i,-5.58*,1.51,i,86*,-122.5%*,i,60.5%*,97.0%*,i,i,
